Among the data in ChEMBL document CHEMBL1135826, “Antimicrobial peptides: synthesis and antibacterial activity of linear and cyclic drosocin and apidaecin 1b analogues” (2002) are MIC values, retold here.

Values after ≈ are worked out from the molar mass of the structure shown. Where a SMILES comes first, the peptide text is derived from it. The star is where a group is joined. X2 = CC(=O)N[C@@H]1[C@@H](O)[C@H](O)[C@@H](CO)O[C@@H]1*

For experiment [1], the system named is Salmonella typhimurium. Description: Minimum inhibitory concentration (lowest peptide concentration) required to prevent visible bacterial growth after 18 hr of incubation at 37 C in Mueller-Hinton broth against Salmonella Typhimurium ATCC 14028. The experiment is classed as functional, Salmonella enterica subsp. enterica serovar Typhimurium. Particulars: Salmonella enterica. Put shortly: (§1)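 Broth microdilution susceptibility test per NCCLS guidelines, in Mueller–Hinton broth with about 1.5–2.0 × 10^5 CFU/mL inoculum. Plates were incubated 18 h at 37 °C. MIC was taken as the lowest peptide concentration with no visible growth. Strains were ATCC strains or clinical isolates; E. coli O18:K1:H7 Bort is an encapsulated isolate from neonatal spinal fluid, and the S. aureus isolate is MRSA.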

Experiment [2] concerns Acinetobacter baumannii. Nature of the experiment: Minimum inhibitory concentration (lowest peptide concentration) required to prevent visible bacterial growth after 18 hr of incubation at 37 C in Mueller-Hinton broth against Acinetobacter baumannii 118A. Type of experiment: functional. A digest of the protocol:
as §1

Experiment [3] has as its system Escherichia coli. Nature of the experiment: Minimum inhibitory concentration (lowest peptide concentration) required to prevent visible bacterial growth after 18 hr of incubation at 37 C in Mueller-Hinton broth against Escherichia coli D22. The experiment is classed as functional. A digest of the protocol:
as §1

Experiment [4] has as its system Klebsiella pneumoniae. Nature of the experiment: Minimum inhibitory concentration (lowest peptide concentration) required to prevent visible bacterial growth after 18 hr of incubation at 37 C in Mueller-Hinton broth against Klebsiella pneumoniae 22. The experiment is classed as functional. Put shortly:
as §1

For experiment [5], the system named is Staphylococcus epidermidis. Description: Minimum inhibitory concentration (lowest peptide concentration) required to prevent visible bacterial growth after 18 hr of incubation at 37 C in Mueller-Hinton broth against Staphylococcus epidermidis 4. Type of experiment: functional. Put shortly: as §1
Experiment [6] has as its system Pseudomonas aeruginosa. Description: Minimum inhibitory concentration (lowest peptide concentration) required to prevent visible bacterial growth after 18 hr of incubation at 37 C in Mueller-Hinton broth against Pseudomonas aeruginosa ATCC 27853. The note with it: ATCC 27853, 18 h. The experiment is classed as functional. A digest of the protocol: as §1
In experiment [7] the test system is Klebsiella pneumoniae. Description: Minimum inhibitory concentration (lowest peptide concentration) required to prevent visible bacterial growth after 18 hr of incubation at 37 C in Mueller-Hinton broth against Klebsiella pneumoniae 79. Type of experiment: functional. A digest of the protocol: as §1
The test system of experiment [8] is Salmonella enteritidis. Description: Minimum inhibitory concentration (lowest peptide concentration) required to prevent visible bacterial growth after 18 h of incubation at 37 C in Mueller-Hinton broth against […]. Type of experiment: functional, Salmonella enterica subsp. enterica serovar Enteritidis. The note with it: Salmonella enterica. Put shortly: as §1

Experiment [9] has as its system Escherichia coli. Description: Minimum inhibitory concentration (lowest peptide concentration) required to prevent visible bacterial growth after 18 hr of incubation at 37 C in Mueller-Hinton broth against Escherichia coli O18:K1:H7. Type of experiment: functional. A digest of the protocol: as §1
Experiment [10] deals with Salmonella enteritidis. Description: Minimum inhibitory concentration (lowest peptide concentration) required to prevent visible bacterial growth after 18 hr of incubation at 37 C in Mueller-Hinton broth against Salmonella enteritidis D5. Particulars: Salmonella enterica.
The test system of experiment [11] is Staphylococcus aureus. Description: Minimum inhibitory concentration (lowest peptide concentration) required to prevent visible bacterial growth after 18 hr of incubation at 37 C in Mueller-Hinton broth against Staphylococcus aureus G. The experiment is classed as functional. A digest of the protocol: as §1
The test system of experiment [12] is Escherichia coli. Nature of the experiment: Minimum inhibitory concentration (lowest peptide concentration) required to prevent visible bacterial growth after 18 hr of incubation at 37 C in Mueller-Hinton broth against Escherichia coli D21. Type of experiment: functional. A digest of the protocol:
as §1

In experiment [13] the test system is Escherichia coli. Nature of the experiment: Minimum inhibitory concentration (lowest peptide concentration) required to prevent visible bacterial growth after 18 hr of incubation at 37 C in Mueller-Hinton broth against Escherichia coli ATCC 25922. The note with it: ATCC 25922, 18 h. Type of experiment: functional. A digest of the protocol: as §1
Experiment [14] concerns Escherichia coli. Description: Minimum inhibitory concentration (lowest peptide concentration) required to prevent visible bacterial growth after 18 hr of incubation at 37 C in Mueller-Hinton broth against Escherichia coli ML-35. Type of experiment: functional. Put shortly:
as §1

A word on the MIC: it is the lowest concentration found to suppress growth. Lower therefore signals a more susceptible organism. Turning to H-GKPRPYSPRPTSHPRPIRV-OH [DROSOCIN], the MIC is 32 µM in [1]; above 128 µM in experiment [2]; above 64 µM in experiment [3]; 128 µM in experiment [4]; above 64 µM in experiment [5]; above 128 µM in [6]. Besides, the MIC in experiment [7] was 64 µM; in [8], 8 µM; in [9], 8 µM; in experiment [10], 16 µM; in experiment [11], above 64 µM; in experiment [12] it was above 128 µM. Also, the MIC in [13] came to 4 µM; in experiment [14], 2 µM.
H-GNNRPVYIPQPRPTPHPRL-OH: the MIC was above 128 µM in experiment [1]; above 128 µM in experiment [2]; above 64 µM in experiment [3]; above 128 µM in experiment [4]; above 64 µM in experiment [5]; above 128 µM in experiment [6]. Moreover, the MIC in experiment [7] was above 128 µM; in experiment [8] it was above 128 µM; in experiment [9], above 128 µM; in experiment [10], above 128 µM; in experiment [11] it was above 64 µM; in [12], above 64 µM. The MIC in experiment [13] and in experiment [14] was above 128 µM each time.
Turning to `CC[C@H](C)[C@H](NC(=O)[C@H](Cc1ccc(O)cc1)NC(=O)[C@@H](NC(=O)[C@@H]1CCCN1C(=O)[C@H](CCCN=C(N)N)NC(=O)[C@H](CC(N)=O)NC(=O)[C@H](CC(N)=O)NC(=O)CN)C(C)C)C(=O)N1CCC[C@H]1C(=O)N[C@@H](CCC(N)=O)C(=O)N1CCC[C@H]1C(=O)N[C@@H](CCCN=C(N)N)C(=O)N1CCC[C@H]1C(=O)N[C@H](C(=O)N1CCC[C@H]1C(=O)N[C@@H](Cc1c[nH]cn1)C(=O)N1CCC[C@H]1C(=O)N[C@@H](CCCN=C(N)N)C(=O)N[C@@H](CC(C)C)C(=O)O)[C@@H](C)O[C@H]1O[C@H](CO)[C@@H](O)[C@H](O)[C@H]1NC(C)=O` (H-GNNRPVYIPQPRPT(X2)PHPRL-OH), the MIC is 64 µM (≈ 154 µg/mL) in experiment [1]; above 128 µM in [2]; 32 µM (≈ 77.2 µg/mL) in [3]; above 128 µM in [4]; above 64 µM in experiment [5]; above 128 µM in experiment [6]. Besides, the MIC is above 128 µM in [7]; above 64 µM in [8]; 64 µM (≈ 154 µg/mL) in experiment [9]; 64 µM (≈ 154 µg/mL) in [10]; above 64 µM in experiment [11]; above 64 µM in experiment [12]. Besides, the MIC in [13] and in experiment [14] was 32 µM (≈ 77.2 µg/mL) in each case.
Consider `CC[C@H](C)[C@H](NC(=O)[C@@H]1CCCN1C(=O)[C@H](CCCN=C(N)N)NC(=O)[C@@H]1CCCN1C(=O)[C@H](Cc1c[nH]cn1)NC(=O)[C@@H]1CSSC[C@H](NC(=O)[C@H](Cc2ccc(O)cc2)NC(=O)[C@@H]2CCCN2C(=O)[C@H](CCCN=C(N)N)NC(=O)[C@@H]2CCCN2C(=O)[C@H](CCCCN)NC(=O)CN)C(=O)N2CCC[C@H]2C(=O)N[C@@H](CCCN=C(N)N)C(=O)N2CCC[C@H]2C(=O)N[C@@H]([C@@H](C)O)C(=O)N1)C(=O)N[C@@H](CCCN=C(N)N)C(=O)N[C@H](C(=O)O)C(C)C` (HELM PEPTIDE1{G.K.P.R.P.Y.C.P.R.P.T.C.H.P.R.P.I.R.V}$PEPTIDE1,PEPTIDE1,7:R3-12:R3$$$V2.0), for which the MIC in [1], in experiment [2], in experiment [3], in experiment [4], in [5] and in [6] was above 64 µM each time. Further, the MIC in [7], in experiment [8], in experiment [9], in experiment [10], in [11] and in experiment [12] was above 64 µM each time. For the same compound, the MIC in experiment [13] and in experiment [14] was above 64 µM each time.
